The species entered for assay [1] is Oryctolagus cuniculus. The assay is described as follows: Percent inhibition of compound against U-44,069 (10e-7 M) induced contraction of rabbit aorta at 3*10e-8 M concentration. Format: functional. In short, it runs like this: (§1)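 Rabbit aortic strips (2-3 mm × 3 cm) in Krebs-Henseleit, 37 °C, 95% O2/5% CO2, 2 g resting tension, isometric recording. Drugs (final 10⁻⁵ to 10⁻⁸ M, 0.01% DMSO) added 10 min before U-44069 (2-6 nM, about 50% of the 30 mM KCl contraction). Percent inhibition, or concentration reducing contraction by 50%; duplicate means.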

For assay [2], the species on record is Oryctolagus cuniculus. The assay can be described thus: In vitro percent inhibition against U-44,069 (10e-7 M) induced contraction of rabbit aorta at 10e-5 M concentration. The assay is classed as functional. The gist of the method: as §1
The species entered for assay [3] is Oryctolagus cuniculus. The assay is described as follows: In vitro concentration that reduced U-44069-induced contraction of the rabbit aorta by 50%. The assay is classed as functional. In short, it runs like this:
as §1

The species entered for assay [4] is Oryctolagus cuniculus. The assay can be described thus: In vitro percent inhibition against U-44,069 (10e-7 M) induced contraction of rabbit aorta at 10e-6 M concentration. The assay is classed as functional. In short, it runs like this:
as §1

The species named for assay [5] is Oryctolagus cuniculus. The assay is described as follows: In vitro percent inhibition against U-44,069 (10e-7 M) induced contraction of rabbit aorta at 10e-7 M concentration. Format: functional. In short, it runs like this: as §1
Assay [6] has as its system Cavia porcellus. The assay is described as follows: In vivo percentage of inhibition against IgG1 -induced bronchoconstriction in guinea pig at a concentration of 5 mg/kg after 1 hour of oral administration. Format: functional. The gist of the method: (§2)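 Urethane-anesthetized (1.5 g/kg ip) guinea pigs given gallamine (1 mg/kg iv); bronchoconstriction measured by Konzett-Rössler overflow. Challenge was U-46619, LTD4 or PAF at 10 μg/kg iv, or IgG1-mediated in animals sensitized ip with egg albumin (1 mg/kg)/FCA and used 3 weeks later. Drug given orally in 5% gum arabic 1 h before challenge; n = 8. ID50 = dose giving 50% inhibition.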

Assay [7] concerns Cavia porcellus. The assay can be described thus: In vivo percentage of inhibition against LTD -induced bronchoconstriction in guinea pig at a concentration of 0.08 mg/kg after 1 hour of oral administration. Format: functional. The gist of the method:
as §2

The subject of assay [8] is Cavia porcellus. The assay can be described thus: In vivo percentage of inhibition against LTD -induced bronchoconstriction in guinea pig at a concentration of 0.31 mg/kg after 1 hour of oral administration. The assay is classed as functional. The gist of the method: (§3)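 Guinea pigs were challenged iv with LTD4, PAF or U-46619, each at 10 µg/kg. Bronchoconstriction was measured by the Konzett-Rössler overflow method, as for the sensitized animals (urethane 1.5 g/kg ip, gallamine 1 mg/kg iv). Drug suspended in 5% gum arabic was dosed orally 1 h before spasmogen; eight animals per group; percent inhibition of bronchoconstriction.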

For assay [9], the system named is Cavia porcellus. The assay is described as follows: In vivo percentage of inhibition against LTD -induced bronchoconstriction in guinea pig at a concentration of 1.25 mg/kg after 1 hour of oral administration. The assay is classed as functional. In short, it runs like this:
as §2

The test system of assay [10] is Cavia porcellus. The assay is described as follows: In vivo percentage of inhibition against LTD -induced bronchoconstriction in guinea pig at a concentration of 5 mg/kg after 1 hour of oral administration. The assay is classed as functional. In short, it runs like this: as §2
Assay [11] has as its system Cavia porcellus. The assay can be described thus: In vivo percentage of inhibition against PAF -induced bronchoconstriction in guinea pig at a concentration of 0.31 mg/kg after 1 hour of oral administration. Format: functional. The gist of the method:
as §3

Assay [12] relates to Cavia porcellus. The assay is described as follows: In vivo percentage of inhibition against PAF-induced bronchoconstriction in guinea pig at a concentration of 1.25 mg/kg after 1 hour of oral administration. Format: functional. In short, it runs like this:
as §2

Assay [13] concerns Cavia porcellus. The assay is described as follows: In vivo percentage of inhibition against PAF-induced bronchoconstriction in guinea pig at a concentration of 5 mg/kg after 1 hour of oral administration. The assay is classed as functional. The gist of the method:
as §2

In assay [14] the test system is Cavia porcellus. The assay is described as follows: In vivo percentage of inhibition against U-46619 -induced bronchoconstriction in guinea pig at a concentration of 0.08 mg/kg after 1 hour of oral administration. The assay is classed as functional. The gist of the method: as §2
The test system of assay [15] is Cavia porcellus. The assay can be described thus: In vivo percentage of inhibition against U-46619 -induced bronchoconstriction in guinea pig at a concentration of 0.31 mg/kg after 1 hour of oral administration. Format: functional. The gist of the method: as §3
Assay [16] has as its system Cavia porcellus. The assay is described as follows: In vivo percentage of inhibition against U-46619-induced bronchoconstriction in guinea pig at a concentration of 1.25 mg/kg after 1 hour of oral administration. Format: functional. The gist of the method: as §2
The subject of assay [17] is Cavia porcellus. The assay can be described thus: In vivo percentage of inhibition against IgG1 -induced bronchoconstriction in guinea pig at a concentration of 1.25 mg/kg after 1 hour of oral administration. The assay is classed as functional. The gist of the method:
as §2

In assay [18] the test system is Cavia porcellus. The assay is described as follows: In vivo percentage of inhibition against IgG1 -induced bronchoconstriction in guinea pig at a concentration of 0.31 mg/kg after 1 hour of oral administration. Format: functional. In short, it runs like this:
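Guinea pigs sensitized ip with egg albumin (1 mg/kg) emulsified in Freund's complete adjuvant. Three weeks later, animals whose sera at 1:1000 gave a positive 3-h passive cutaneous anaphylaxis were used. Under urethane (1.5 g/kg ip) and gallamine (1 mg/kg iv), IgG1-mediated bronchoconstriction was measured by Konzett-Rössler overflow. Drug in 5% gum arabic was given orally 1 h before challenge; eight animals per group.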

Assay [19] relates to Cavia porcellus. The assay can be described thus: In vivo inhibition against IgG1-induced bronchoconstriction in guinea pig. The assay is classed as functional. The settings on record: read-out: ID50 (the source's name). The gist of the method:
as §2

In assay [20] the test system is Cavia porcellus. The assay is described as follows: In vivo inhibition against LTD-induced bronchoconstriction in guinea pig. The assay is classed as functional. The settings on record: read-out: ID50 (the source's name). The gist of the method:
as §2

The test system of assay [21] is Cavia porcellus. The assay is described as follows: In vivo inhibition against U-46619-induced bronchoconstriction in guinea pig. Format: functional. The settings on record: read-out: ID50 (the source's name). In short, it runs like this: as §2
Assay [22] is filed under the species Cavia porcellus. The assay is described as follows: In vitro concentration that reduced U-44069-induced aggregation of guinea pig platelets by 50%. The assay is classed as functional. In short, it runs like this:
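PRP from conscious male guinea pigs, blood taken by cardiac puncture into 3.15% citrate (1:9); platelets adjusted to 450 000/μL. PRP preincubated 2 min at 37 °C, then incubated 2 min with U-44069 at a concentration giving submaximal aggregation. IC50 = antagonist concentration reducing aggregation by 50%.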

For assay [23], the species on record is Oryctolagus cuniculus. The assay is described as follows: In vitro concentration that reduced U-44069-induced contraction of the rabbit aorta. Format: functional. The settings on record: read-out: pA2 (converted). In short, it runs like this:
as §1

The species entered for assay [24] is Cavia porcellus. The assay is described as follows: In vitro concentration that reduced U-46619-induced contraction of guinea pig lung. The settings on record: read-out: pA2 (converted).
In assay [25] the test system is Cavia porcellus. The assay can be described thus: In vivo percentage of inhibition against LTD -induced bronchoconstriction in guinea pig at a concentration of 20 mg/kg after 1 hour of oral administration. Format: functional. In short, it runs like this: as §2
Assay [26] has as its system Cavia porcellus. The assay can be described thus: In vivo percentage of inhibition against U-46619 -induced bronchoconstriction in guinea pig at a concentration of 5 mg/kg after 1 hour of oral administration. The assay is classed as functional. In short, it runs like this:
as §2

For assay [27], the system named is Cavia porcellus. The assay is described as follows: In vivo percentage of inhibition against U-46619-induced bronchoconstriction in guinea pig at a concentration of 20 mg/kg when after 1 hour of oral administration. Format: functional. The gist of the method:
as §2

The species entered for assay [28] is Cavia porcellus. The assay is described as follows: In vitro concentration that reduced U-46619-induced contraction of guinea pig lung. The settings on record: read-out: pA2 (converted). This is another data set of the same source.

`CC1=C(C)C(=O)C(C(CCCCCC(=O)O)c2ccc(F)cc2)=C(C)C1=O` (stereo not given): the Inhibition in the assay listed under Oryctolagus cuniculus [1] was found to be 20%; in the assay listed under Oryctolagus cuniculus [2] it was 100%; in the assay filed under Oryctolagus cuniculus [4], 100%; in the assay filed under Oryctolagus cuniculus [5] it was 96%. In addition, the IC50 in the assay filed under Oryctolagus cuniculus [3] was 48 nM.

For the molecule `CC1=C(C)C(=O)C(C(CCCCCC(=O)O)c2ccccc2)=C(C)C1=O` (stereo not given) [SERATRODAST], the figures for the inhibition in vivo at 5 mg/kg with Cavia porcellus [6], in the assay with Cavia porcellus [10] and in the assay with Cavia porcellus [13] were 91%, 94% and 85%, respectively. Further, the inhibition in vivo at 0.08 mg/kg came out at 24% in the assay on Cavia porcellus [7] and 31% with Cavia porcellus [14]. Further, the inhibition in vivo at 0.31 mg/kg in the assay with Cavia porcellus [8] stood at 58%; in the assay on Cavia porcellus [11], 66%; in the assay on Cavia porcellus [15], 89%; with Cavia porcellus [18], 71%. The inhibition in vivo at 1.25 mg/kg in the assay with Cavia porcellus [9] was found to be 77%; with Cavia porcellus [12], 94%; in the assay with Cavia porcellus [16], 90%; with Cavia porcellus [17] it was 85%. In addition, the ED50 in the assay with Cavia porcellus [19] was found to be 0.2 mg/kg; in the assay with Cavia porcellus [20], 0.19 mg/kg; in the assay on Cavia porcellus [21] it was 0.13 mg/kg. The 50% inhibitory concentration (IC50) came out at 350 nM in the assay listed under Cavia porcellus [22] and 100 nM in the assay filed under Oryctolagus cuniculus [3]. Moreover, the figures for the Kb in the assay listed under Oryctolagus cuniculus [23] and in the assay filed under Cavia porcellus [24] were 5.25 nM and 5.13 nM, respectively. For the same molecule, the results for the Inhibition in the assay listed under Oryctolagus cuniculus [2], in the assay listed under Oryctolagus cuniculus [4] and in the assay filed under Oryctolagus cuniculus [5] were 99%, 99% and 49%, respectively.

`CC1=C(C)C(=O)C([C@@H](CCCCCC(=O)O)c2ccccc2)=C(C)C1=O`: the inhibition in vivo at 20 mg/kg in the assay on Cavia porcellus [25] was 65%; in the assay with Cavia porcellus [27], 68%. For the same molecule, the inhibition in vivo at 5 mg/kg was 27% in the assay with Cavia porcellus [10] and 47% in the assay with Cavia porcellus [26]. This molecule returned an IC50 in the assay listed under Cavia porcellus [22] of 13000 nM. For the same molecule, the Kb in the assay listed under Oryctolagus cuniculus [23] was 229 nM; in the assay listed under Cavia porcellus [28], 295 nM.

As for `CC1=C(C)C(=O)C([C@H](CCCCCC(=O)O)c2ccccc2)=C(C)C1=O`, the inhibition in vivo at 0.08 mg/kg in the assay with Cavia porcellus [7] turned out to be 12%; with Cavia porcellus [14] it was 72%. The values for the inhibition in vivo at 0.31 mg/kg in the assay with Cavia porcellus [8] and in the assay with Cavia porcellus [15] were 85% and 75%, respectively. Further, the values for the inhibition in vivo at 1.25 mg/kg with Cavia porcellus [9] and in the assay with Cavia porcellus [16] were 85% and 93%, respectively. In addition, the inhibition in vivo at 5 mg/kg in the assay on Cavia porcellus [10] turned out to be 80%. In the assay listed under Cavia porcellus [22], this molecule showed an IC50 of 120 nM. Moreover, the values for the Kb in the assay filed under Oryctolagus cuniculus [23] and in the assay listed under Cavia porcellus [28] were 2.51 nM and 1.58 nM, respectively.

For orientation: Inhibition means the change of the read-out against control, counted positive when it falls. Read a low Inhibition as little suppression. A word on the IC50: it is the point on the concentration scale where inhibition reaches its midpoint. The low end stands for greater potency in that assay, the high end for weaker potency in that assay. One may read the inhibition in vivo as how much of the control response was suppressed. High values mean strong suppression, low ones little suppression.

The record behind these values is ChEMBL document CHEMBL1124597, “Quinones. 4. Novel eicosanoid antagonists: synthesis and pharmacological evaluation” (J Med Chem, 1989).
